Source: PMC2225856 (The Journal of General Physiology, 1970)
Like-named read-outs stand apart in the source and are kept apart here. Bridge positions count the residues as written; N and C are the ends. Ends that are not written are not given here.

Tests used:
[1] = tested on: toad urinary bladder; conditions: cited from earlier work; for pD2 of reference agonist: Table II, ± SEM
[2] = tested on: toad urinary bladder; test: Noncompetitive antagonism of the hydroosmotic response; format: cell-based, Bufo marinus
Outline: (§1)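 Bufo marinus, 150-250 g, both sexes, kept on moist peat moss and pithed. Bentley sac hemibladders filled with dilute Ringer were preincubated 2 h in stirred full-strength Ringer, then moved to the challenge bath. Water loss was read as sac weight loss at 30 min intervals; sacs were emptied, refilled with fresh dilute Ringer and placed in a fresh bath after each weighing.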

[3] = tested on: toad urinary bladder; test: Hydroosmotic response of the toad urinary bladder; format: cell-based, Bufo marinus; conditions: serosal bath, concentrations as high as 2.86 X 10^-6 M
Outline: as §1

[4] = tested on: toad urinary bladder; conditions: note added in proof; ref Chiu, P.J.S. and W.H. Sawyer. 1970; cited from earlier work
[5] = calculated on the basis of earlier data, ref Eggena et al. (18)

Compound: [8-arginine]-vasopressin (CYFQNCPRG-NH2; disulfide 1-6; UniProt P01185 20-28, looked up)
- pD2 of reference agonist [1, 5]: 9.40

Compound: [5-ornithine]-oxytocin
- pD2 of reference agonist ([1]; ref Havran et al. (22)): 4.92

Compound: CCCCC[C@H](O)/C=C/[C@H]1[C@H](O)CC(=O)[C@@H]1CCCCCCC(=O)O [PGE1, prostaglandin E1]
- Effect on response to oxytocin-theophylline combination ([2]; 2.9 X 10^-7 M PGE1, 1 X 10^-9 M oxytocin + 4 X 10^-3 M theophylline, eight experiments): reduced by PGE1 to almost basal levels
- Effect on response to cyclic AMP-theophylline combination ([2]; 2.9 X 10^-7 M PGE1, 2.5 X 10^-3 M cyclic AMP + 4 X 10^-3 M theophylline, eight experiments): only minimally
- Maximal response to dibutyryl cyclic AMP in the presence of PGE1 ([2]; 2.9 X 10^-7 M PGE1, fraction of maximal response (0.80 without PGE1), ± SEM): 0.72
- Maximal response to theophylline in the presence of PGE1 ([2]; fraction of maximal response (0.78 without PGE1), ± SEM): 0.10
- Diminution in the maximal response to oxytocin in the presence of PGE1, average ([2]; fraction of maximal response, ± 0.10, considerable variation): 0.77
- Hydroosmotic activity per se (bladder permeability to water) [3]: did not increase the bladder permeability to water

Compound: oxytocin
- pD2 of reference agonist [1, 5]: 8.63
- Maximal hydroosmotic response [1]: 100%

Compound: [4-leucine]-oxytocin (CYILNCPLG; ends and bridges not checked; cysteine pairing not given here; UniProt P01178 20-28, looked up, variant Q4L)
- Inhibition of the hydroosmotic action of [8-arginine]-vasopressin and [8-arginine]-vasotocin [4]: competitively in- hibits
